Key:
Format in all cases: ADME, organism-based
Rattus norvegicus [1] = test: Distribution of Se-75 activity in Lung of female Sprague-Dawley Rat 60 min after iv administration of compound; details: in vivo, 1 h
Procedure, shortened: (§1)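 Female Sprague-Dawley rats (100-300 g), five per group, got [75Se]selenonium salt in 0.2 mL saline (5-6 μCi) by lateral tail vein. They were killed by cardioectomy under chloroform anesthesia at the stated time. A sample of the large organ was weighed and gamma counted, and counts were converted to % injected dose/g. Values are mean and SEM of five.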

Rattus norvegicus [2] = test: Distribution of Se-75 activity in blood of female Sprague-Dawley Rat 15 min after iv administration of compound; details: in vivo, 0.25 h
Procedure, shortened: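 Tail-vein injection of 5-6 μCi [75Se]selenonium salt in 0.2 mL saline into female Sprague-Dawley rats (100-300 g), five per group. Rats were killed by cardioectomy under chloroform anesthesia at the time point. Radioactivity was gamma counted and expressed as % injected dose/g, mean and SEM of five.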

Rattus norvegicus [3] = test: Distribution of Se-75 activity in blood of female Sprague-Dawley Rat 240 min after iv administration of compound; details: in vivo, 4 h
Procedure, shortened: (§2)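 Female Sprague-Dawley rats (100-300 g) got 5-6 μCi of [75Se]selenonium salt in 0.2 mL saline via lateral tail vein. Groups of five were anesthetized with chloroform at set times and killed by cardioectomy. Tissues were rinsed, blotted and weighed, then gamma-counted. Values are % injected dose per gram, mean and SEM of five.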

Rattus norvegicus [4] = test: Distribution of Se-75 activity in blood of female Sprague-Dawley Rat 5 min after iv administration of compound; details: in vivo; procedure, shortened: as §2
Rattus norvegicus [5] = test: Distribution of Se-75 activity in blood of female Sprague-Dawley Rat 60 min after iv administration of compound; details: in vivo, 1 h; procedure, shortened: as §2
Rattus norvegicus [6] = test: Distribution of Se-75 activity in Adrenal of female Sprague-Dawley Rat 15 after iv administration of compound; details: in vivo
Procedure, shortened: (§3)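 Female Sprague-Dawley rats (100-300 g), five per group, got [75Se]selenonium salt by lateral tail vein: 0.2 mL saline with 5-6 μCi. Groups were killed by cardioectomy under chloroform anesthesia at the set times. The organ was taken intact, rinsed with saline, blotted, weighed and gamma counted. Values are % injected dose/g, mean and SEM of five.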

Rattus norvegicus [7] = test: Distribution of Se-75 activity in Brain of female Sprague-Dawley Rat 15 min after iv administration of compound; details: in vivo, 0.25 h
Rattus norvegicus [8] = test: Distribution of Se-75 activity in Brain of female Sprague-Dawley Rat 30 min after iv administration of compound; details: in vivo, 0.5 h
Rattus norvegicus [9] = test: Distribution of Se-75 activity in Brain of female Sprague-Dawley Rat 5 min after iv administration of compound; details: in vivo
Rattus norvegicus [10] = test: Distribution of Se-75 activity in Heart of female Sprague-Dawley Rat 30 min after iv administration of compound; details: in vivo, 0.5 h; procedure, shortened: as §3
Rattus norvegicus [11] = test: Distribution of Se-75 activity in Heart of female Sprague-Dawley Rat 5 min after iv administration of compound; details: in vivo; procedure, shortened: as §3
Rattus norvegicus [12] = test: Distribution of Se-75 activity in Heart of female Sprague-Dawley Rat 60 min after iv administration of compound; details: in vivo, 1 h; procedure, shortened: as §3
Rattus norvegicus [13] = test: Distribution of Se-75 activity in Kidney of female Sprague-Dawley Rat 15 min after iv administration of compound; details: in vivo, 0.25 h; procedure, shortened: as §3
Rattus norvegicus [14] = test: Distribution of Se-75 activity in Kidney of female Sprague-Dawley Rat 30 min after iv administration of compound; details: in vivo, 0.5 h; procedure, shortened: as §3
Rattus norvegicus [15] = test: Distribution of Se-75 activity in Kidney of female Sprague-Dawley Rat 5 min after iv administration of compound; details: in vivo; procedure, shortened: as §3
Rattus norvegicus [16] = test: Distribution of Se-75 activity in Kidney of female Sprague-Dawley Rat 60 min after iv administration of compound; details: in vivo, 1 h; procedure, shortened: as §3
Rattus norvegicus [17] = test: Distribution of Se-75 activity in Liver of female Sprague-Dawley Rat 120 min after iv administration of compound; details: in vivo, 2 h; procedure, shortened: as §1
Rattus norvegicus [18] = test: Distribution of Se-75 activity in Liver of female Sprague-Dawley Rat 15 min after iv administration of compound; details: in vivo, 0.25 h; procedure, shortened: as §1
Rattus norvegicus [19] = test: Distribution of Se-75 activity in Liver of female Sprague-Dawley Rat 30 min after iv administration of compound; details: in vivo, 0.5 h; procedure, shortened: as §1
Rattus norvegicus [20] = test: Distribution of Se-75 activity in Liver of female Sprague-Dawley Rat 5 min after iv administration of compound; details: in vivo; procedure, shortened: as §1
Rattus norvegicus [21] = test: Distribution of Se-75 activity in Lung of female Sprague-Dawley Rat 15 min after iv administration of compound; details: in vivo, 0.25 h; procedure, shortened: as §1
Rattus norvegicus [22] = test: Distribution of Se-75 activity in Lung of female Sprague-Dawley Rat 30 min after iv administration of compound; details: in vivo, 0.5 h; procedure, shortened: as §1
Rattus norvegicus [23] = test: Distribution of Se-75 activity in Heart of female Sprague-Dawley Rat 15 min after iv administration of compound; details: in vivo, 0.25 h; procedure, shortened: as §3
Rattus norvegicus [24] = test: Tissue radioactivity ratio in Heart to Blood 120 min after Intravenous Injection in rats; details: other tissue, 2 h
Procedure, shortened: (§4)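 Same rat biodistribution: female Sprague-Dawley rats (100-300 g), 5-6 μCi [75Se]selenonium salt in 0.2 mL saline iv by tail vein, five per time point, killed by cardioectomy under chloroform. Ratios are tissue-to-tissue quotients of gamma-counted % injected dose per gram in each organ (adrenal, heart, kidney, liver, blood).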

Rattus norvegicus [25] = test: Tissue radioactivity ratio in Heart to Blood 15 min after Intravenous Injection in rats; details: other tissue, 0.25 h; procedure, shortened: as §4
Rattus norvegicus [26] = test: Tissue radioactivity ratio in Heart to Blood 240 min after Intravenous Injection in rats; details: other tissue, 4 h; procedure, shortened: as §4
Rattus norvegicus [27] = test: Tissue radioactivity ratio in Heart to Blood 30 min after Intravenous Injection in rats; details: other tissue, 0.5 h; procedure, shortened: as §4
Rattus norvegicus [28] = test: Tissue radioactivity ratio in Heart to Blood 5 min after Intravenous Injection in rats; details: other tissue; procedure, shortened: as §4
Rattus norvegicus [29] = test: Tissue radioactivity ratio in adrenal to Kidney 120 min after Intravenous Injection in rats; details: in vivo, 2 h; procedure, shortened: as §4
Rattus norvegicus [30] = test: Tissue radioactivity ratio in adrenal to Kidney 15 min after Intravenous Injection in rats; details: in vivo, 0.25 h; procedure, shortened: as §4
Rattus norvegicus [31] = test: Tissue radioactivity ratio in adrenal to Kidney 240 min after Intravenous Injection in rats; details: in vivo, 4 h; procedure, shortened: as §4
Rattus norvegicus [32] = test: Tissue radioactivity ratio in adrenal to Kidney 5 min after Intravenous Injection in rats; details: in vivo; procedure, shortened: as §4
Rattus norvegicus [33] = test: Tissue radioactivity ratio in adrenal to Liver 120 min after Intravenous Injection in rats; details: in vivo, 2 h; procedure, shortened: as §4
Rattus norvegicus [34] = test: Tissue radioactivity ratio in adrenal to Liver 15 min after Intravenous Injection in rats; details: in vivo, 0.25 h; procedure, shortened: as §4
Rattus norvegicus [35] = test: Tissue radioactivity ratio in adrenal to Liver 240 min after Intravenous Injection in rats; details: in vivo, 4 h; procedure, shortened: as §4
Rattus norvegicus [36] = test: Tissue radioactivity ratio in adrenal to Liver 30 min after Intravenous Injection in rats; details: in vivo, 0.5 h; procedure, shortened: as §4
Rattus norvegicus [37] = test: Tissue radioactivity ratio in adrenal to Liver 60 min after Intravenous Injection in rats; details: in vivo, 1 h; procedure, shortened: as §4
Rattus norvegicus [38] = test: Tissue radioactivity ratio in adrenal to blood 120 min after Intravenous Injection in rats; details: other tissue, 2 h; procedure, shortened: as §4
Rattus norvegicus [39] = test: Tissue radioactivity ratio in adrenal to blood 30 min after Intravenous Injection in rats; details: other tissue, 0.5 h; procedure, shortened: as §4
Rattus norvegicus [40] = test: Tissue radioactivity ratio in adrenal to blood 5 min after Intravenous Injection in rats; details: other tissue; procedure, shortened: as §4
Rattus norvegicus [41] = test: Tissue radioactivity ratio in adrenal to blood 60 min after Intravenous Injection in rats; details: other tissue, 1 h; procedure, shortened: as §4
Rattus norvegicus [42] = test: Tissue radioactivity ratio in adrenal to Kidney 60 min after Intravenous Injection in rats; details: in vivo, 1 h; procedure, shortened: as §4

COc1ccc(CC[Se+](C)C)cc1OC.[I-]
Dose/g (Rattus norvegicus [1]): 0.38%
Dose/g (Rattus norvegicus [2]): 0.26%
Dose/g (Rattus norvegicus [3]): 0.03%
Dose/g (Rattus norvegicus [4]): 0.34%
Dose/g (Rattus norvegicus [5]): 0.12%
Dose/g (Rattus norvegicus [6]): 0.88%
Dose/g (Rattus norvegicus [7]): 0.02%
Dose/g (Rattus norvegicus [8]): 0.02%
Dose/g (Rattus norvegicus [9]): 0.03%
Dose/g (Rattus norvegicus [10]): 0.58%
Dose/g (Rattus norvegicus [11]): 2.38%
Dose/g (Rattus norvegicus [12]): 0.27%
Dose/g (Rattus norvegicus [13]): 1.29%
Dose/g (Rattus norvegicus [14]): 0.99%
Dose/g (Rattus norvegicus [15]): 2.73%
Dose/g (Rattus norvegicus [16]): 0.53%
Dose/g (Rattus norvegicus [17]): 0.29%
Dose/g (Rattus norvegicus [18]): 1.93%
Dose/g (Rattus norvegicus [19]): 1.75%
Dose/g (Rattus norvegicus [20]): 2.48%
Dose/g (Rattus norvegicus [21]): 0.097%
Dose/g (Rattus norvegicus [22]): 0.75%
Dose/g (Rattus norvegicus [23]): 1.16%
Ratio (Rattus norvegicus [24]): 2.12
Ratio (Rattus norvegicus [25]): 4.46
Ratio (Rattus norvegicus [26]): 2
Ratio (Rattus norvegicus [27]): 2.64
Ratio (Rattus norvegicus [28]): 7
Ratio (Rattus norvegicus [29]): 2.24
Ratio (Rattus norvegicus [30]): 0.68
Ratio (Rattus norvegicus [31]): 4
Ratio (Rattus norvegicus [32]): 0.31
Ratio (Rattus norvegicus [33]): 2.55
Ratio (Rattus norvegicus [34]): 0.46
Ratio (Rattus norvegicus [35]): 3.55
Ratio (Rattus norvegicus [36]): 0.54
Ratio (Rattus norvegicus [37]): 1.14
Ratio (Rattus norvegicus [38]): 9.25
Ratio (Rattus norvegicus [39]): 4.27
Ratio (Rattus norvegicus [40]): 2.53
Ratio (Rattus norvegicus [41]): 5.92
Ratio (Rattus norvegicus [42]): 1.34

C[Se+](C)CCc1ccc(O)c(O)c1.[Cl-]
Dose/g (Rattus norvegicus [1]): 0.58%
Dose/g (Rattus norvegicus [2]): 0.3%
Dose/g (Rattus norvegicus [3]): 0.05%
Dose/g (Rattus norvegicus [4]): 0.35%
Dose/g (Rattus norvegicus [5]): 0.18%
Dose/g (Rattus norvegicus [6]): 0.87%
Dose/g (Rattus norvegicus [7]): 0.01%
Dose/g (Rattus norvegicus [8]): 0.01%
Dose/g (Rattus norvegicus [9]): 0.02%
Dose/g (Rattus norvegicus [10]): 1.08%
Dose/g (Rattus norvegicus [11]): 2.37%
Dose/g (Rattus norvegicus [12]): 0.46%
Dose/g (Rattus norvegicus [13]): 1.07%
Dose/g (Rattus norvegicus [14]): 1.07%
Dose/g (Rattus norvegicus [15]): 2.65%
Dose/g (Rattus norvegicus [16]): 0.59%
Dose/g (Rattus norvegicus [17]): 0.32%
Dose/g (Rattus norvegicus [18]): 2%
Dose/g (Rattus norvegicus [19]): 2.73%
Dose/g (Rattus norvegicus [20]): 1.86%
Dose/g (Rattus norvegicus [21]): 1.14%
Dose/g (Rattus norvegicus [22]): 0.83%
Dose/g (Rattus norvegicus [23]): 1.58%
Ratio (Rattus norvegicus [24]): 2.62
Ratio (Rattus norvegicus [25]): 5.27
Ratio (Rattus norvegicus [26]): 3.2
Ratio (Rattus norvegicus [27]): 3.86
Ratio (Rattus norvegicus [28]): 6.77
Ratio (Rattus norvegicus [29]): 2.52
Ratio (Rattus norvegicus [30]): 0.81
Ratio (Rattus norvegicus [31]): 3.28
Ratio (Rattus norvegicus [32]): 0.29
Ratio (Rattus norvegicus [33]): 2.28
Ratio (Rattus norvegicus [34]): 0.43
Ratio (Rattus norvegicus [35]): 2.56
Ratio (Rattus norvegicus [36]): 0.31
Ratio (Rattus norvegicus [37]): 1.04
Ratio (Rattus norvegicus [38]): 9.12
Ratio (Rattus norvegicus [39]): 3.07
Ratio (Rattus norvegicus [40]): 2.22
Ratio (Rattus norvegicus [41]): 4.83
Ratio (Rattus norvegicus [42]): 1.47
